Shown are actives, neighbours in structure and some others; about 2.5% of the full set was active somewhere.
rCAG binder – r(CAG) repeat RNA binding. AID 651821. TO-PRO-1 dye displacement fluorescence. inhibition, % at 3 µM. 370,000 compounds, 1.3% hits;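 active means inhibition above the plate cutoff, the mean of all test compounds on that plate plus 3 SD, cut at about 35% in these data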;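 further: 0% = DMSO alone and 100% = 100 µM mitoxantrone as full dye displacement; higher means more dye released from RNA so lower well fluorescence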
HTRA1 inhibitor – HTRA1 (human) protease inhibition; Q92743; recombinant HTRA1, FP-rhodamine activity-based probe, fluorescence polarization; inhibition, % at 5.96 µM; 340,000 compounds, 0.5% hits; AID 504803; in the data active means inhibition above about 36%;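 further: 0% = enzyme with DMSO and 100% = wells lacking enzyme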
TCR-CD3 inh – inhibitors of human TCR-CD3 interaction; TAMRA-labeled TCR probe fluorescence, biochemical; 360,000 compounds, 0.37% hits; inhibition, % at 9.4 µM;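 further: recombinant mutant TCR 2C K166C tagged with TAMRA read by polarization; 0% = receptor in buffer alone and 100% = receptor with positive control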
SIAE primary – inhibitors of human sialic acid acetylesterase SIAE; 370,000 compounds, 0.69% hits; AID 1053197; Q9HAT2; inhibition, % at 9.66 µM; SIAE FP-Rh probe binding, fluorescence polarization;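 active means inhibition above a cutoff: mean of compounds within the control limits plus 3 SD of those, cut at about 17% in these data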;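 further: 0% = plate median of compound wells and 100% = probe without SIAE protein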
Target sequence (Q9HAT2 whole entry, looked up): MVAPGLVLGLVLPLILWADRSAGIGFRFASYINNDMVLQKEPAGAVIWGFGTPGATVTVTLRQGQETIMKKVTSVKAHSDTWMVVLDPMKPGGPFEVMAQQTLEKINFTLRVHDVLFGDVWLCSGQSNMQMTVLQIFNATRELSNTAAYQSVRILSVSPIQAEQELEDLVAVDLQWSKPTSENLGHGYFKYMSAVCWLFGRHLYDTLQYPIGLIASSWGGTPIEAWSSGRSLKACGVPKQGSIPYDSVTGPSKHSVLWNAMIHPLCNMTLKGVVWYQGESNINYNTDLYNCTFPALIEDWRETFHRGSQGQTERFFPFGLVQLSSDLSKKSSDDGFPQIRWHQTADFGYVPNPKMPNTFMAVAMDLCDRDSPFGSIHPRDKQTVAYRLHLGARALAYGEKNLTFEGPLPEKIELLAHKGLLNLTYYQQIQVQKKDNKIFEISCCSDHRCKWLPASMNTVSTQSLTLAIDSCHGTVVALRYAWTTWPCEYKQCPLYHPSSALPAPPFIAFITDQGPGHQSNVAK
ABHD4 inh – inhibits mouse alpha/beta hydrolase domain 4; inhibition, % at 8.92 µM; purified mABHD4, FP-Rh probe fluorescence polarization; 370,000 compounds, 0.54% hits;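 active means inhibition exceeding the mean over every tested compound plus 3 SD, cut at about 30% in these data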;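 further: 0% = plate median of compound wells and 100% = S159A mutant with DMSO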
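Doses – 8.92 µM, single dose · Material – wild-type mouse ABHD4 protein · Replication – single well per compound (singlicate) · Measure – percent inhibition of probe binding, normalized to plate controls · Schedule – 45 min compound pre-incubation plus 60 min probe step, 25 °C · Detection – fluorescence polarization with parallel and perpendicular emission, 525/598 nm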
BSA TAMRA ctr – BSA probe counter-screen for TCR-CD3 inhibitors | inhibition, % at 9.4 µM | shares compounds with TCR-CD3 inh | TAMRA-labeled BSA probe fluorescence counterscreen | 1,200 compounds, 10% hits | AID 652035; in the data active means inhibition above about 23%;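 further: 0% = buffer low control and 100% = reference high control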
TCR-CD3 inh conf – confirmation of human TCR-CD3 interaction inhibitors | shares compounds with TCR-CD3 inh | TAMRA-labeled TCR probe fluorescence binding assay | inhibition, % at 9.4 µM | 1,200 compounds, 48% hits
rCAG binder conf – r(CAG) RNA repeat binding, confirmation | inhibition, % at 3 µM | 4,300 compounds, 70% hits | shares compounds with rCAG binder | TO-PRO-1 dye displacement fluorescence | AID 652065;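 active means inhibition above a per-plate cutoff, the mean inhibition of sample wells plus 3 SD, cut at about 35% in these data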;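 further: loss of TO-PRO-1 fluorescence as compound displaces dye from 1x1 AA loop RNA; 0% = DMSO only wells and 100% = 100 µM mitoxantrone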
DNA CAG counter – DNA CAG dye complex inhibition counter-screen; shares compounds with rCAG binder; d(CAG) DNA oligo TO-PRO-1 dye displacement, fluorescence; 4,300 compounds, 94% hits; inhibition, % at 3 µM;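 active means inhibition above its plate's cutoff, the mean test-well inhibition plus 3 SD, cut at about 4.8% in these data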;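 further: 0% = DNA dye mix with DMSO and 100% = 100 µM mitoxantrone; hits displace the dye from DNA and so lower well fluorescence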
mABHD4 conf – confirmation of mouse ABHD4 inhibitors | shares compounds with ABHD4 inh | purified mABHD4, FP-Rh probe fluorescence polarization | inhibition, % at 8.92 µM | 1,800 compounds, 55% hits | AID 720658;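 active means mean inhibition across replicates above the hit cutoff set in the primary screen, cut at about 30% in these data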;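 further: 0% = wild-type ABHD4 with DMSO and 100% = catalytically dead S159A mutant with DMSO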
SIAE inh conf – confirmation of human SIAE inhibitors | shares compounds with SIAE primary | SIAE FP-Rh activity-based probe, fluorescence polarization | inhibition, % at 9.66 µM | 2,300 compounds, 13% hits | AID 1117263;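 active means mean inhibition of the replicates above the hit cutoff set in the primary screen, cut at about 17% in these data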;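 further: 0% = SIAE with DMSO and probe and 100% = probe without SIAE; inhibitors lower polarization as more probe stays unbound to SIAE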
Numbers without * were called inactive; i = inactive; / = no result shown. Unless noted, no stated cut-off is given here; in the data, active means inhibition above about 19%; inactive means the rest.

SMILES	rCAG binder	HTRA1 inhibitor	TCR-CD3 inh	SIAE primary	ABHD4 inh	rCAG binder conf	DNA CAG counter	others
CC1CC2C(C(O)CC3(C)C(O)CCC23)C2(C)CCC(=O)C=C12 (stereo not given)	-1	2	4	-1	1	/	/
O=C1NC(=O)N(c2ccccc2)C(=O)/C1=C\C=C\c1ccccc1	27	/	-8	-6	0	/	/
COC(=O)C1=C(c2c(C)noc2C)C[C@@H]2CC[C@H]1N2C(=O)NCCCOC(C)C	-5	-1	2	31*	-3	/	/
NN=C1C(Cl)=C(Cl)C(Cl)=C1Cl	14	26	23*	0	28	/	/	BSA TAMRA ctr=11;TCR-CD3 inh conf=9
Nc1ccc(CCN2CCN(c3cccc(C(F)(F)F)c3)CC2)cc1	0	-1	44*	4	-3	/	/	BSA TAMRA ctr=-4;TCR-CD3 inh conf=0
CC1CN1P(=S)(c1ccccc1)N1CC1C (stereo not given)	1	1	-2	2	7	/	/
C=CCn1c(O)c(/C(C)=N/NC(=S)Nc2ccccc2)c(=O)[nH]c1=O	37*	-3	2	3	5	44*	13*
Cc1cccc(N2C(=O)/C(=C/c3ccc(N4CCN(C)CC4)o3)C(=O)NC2=S)c1C	49*	0	-25	-24	-30	55*	26*
Cc1cc(OCC(=O)NC(Cc2ccc(Cl)cc2)C(=O)O)c2c3c(c(=O)oc2c1)CCCC3 (stereo not given)	63*	-22	7	-6	0	66*	27*
CCN1CCN(C(=O)Cc2ccc(C)cc2)CC1	-4	1	-5	-2	-1	/	/
CCCCn1c(=O)c(C=Nc2ccc(Cl)cc2)c(O)n(Cc2ccco2)c1=O	10	-20	4	-38	0	/	/
COC(=O)C1=C(c2cc3ccccc3o2)C[C@@H]2CC[C@H]1N2C(=O)N1CCC(C)CC1	-7	-39	2	0	-7	/	/
CC12CCC3C(CC=C4CC(O)CCC43C)C1C/C(=C\c1cccc(F)c1)C2=O (stereo not given)	12	-6	1	-4	-10	/	/
O=C(NCCN1CCCCC1)c1ccc(Cl)nc1Cl	3	1	2	-6	6	/	/
C[C@]12CC[C@@H](O)CC1=CC(=O)C1C2CC[C@]2(C)C(=O)[C@H](O)CC12 (stereo not given in full)	3	-3	3	5	-2	/	/
O=c1c2ccccc2nc(/C=C/c2ccccc2)n1-c1ccc(O)cc1	7	-36	-3	-14	-12	/	/
C=CCN(c1ccc(C(=O)N(CC)CC)cc1)S(C)(=O)=O	8	9	-9	-4	-6	/	/
C#C[C@]1(O)CC[C@H]2[C@@H]3CCC4=CC(=O)CC[C@]4(C)[C@H]3CC[C@@]21C	0	7	20*	8	-3	/	/	BSA TAMRA ctr=0;TCR-CD3 inh conf=0
COP(=S)(OC)Oc1ccc(Sc2ccc(OP(=S)(OC)OC)cc2)cc1	39*	-10	-5	4	-16	19	7.6*
S=C(NCCc1ccccc1)N1Cc2cc(-c3ccccc3)ccc2-n2nncc2C1	8	/	22*	-24	-49	/	/	BSA TAMRA ctr=10;TCR-CD3 inh conf=7
O=C1NC(=S)N(c2ccccc2F)C(=O)/C1=C\c1cccs1	14	-26	-52	-67	-47	/	/
CCCCCCn1c(=O)c(C(=O)Nc2ncccc2O)c(O)c2ccccc21	1	7	26*	3	6	/	/	BSA TAMRA ctr=-3;TCR-CD3 inh conf=22*
CC(C)c1ccc(-n2c(O)c(/C=N/NC(=O)c3ccccc3O)c(=O)[nH]c2=S)cc1	82*	18	-17	-50	26	78*	43*
COC(=O)c1cc2c(s1)=NC=NP=2(N1CCOCC1)N1CCOCC1	1	5	3	3	6	/	/

Screens as filed in PubChem BioAssay.
